Screens from PubChem.
In the library only some 1.9% were active in any assay of this set; here they are far more common.
DNA FID counter-1 – counter-screen for HCV NS3 helicase inhibitors: DNA intercalator displacement; DNA fluorescent intercalator displacement, fluorescence; inhibition, % at 7.9 µM; hit rate 0.17% among 290,000; AID 1845;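 also: 0% = vehicle and 100% = reference compound; higher means more ethidium bromide displaced from hairpin DNA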
PP5 inh – inhibitors of human protein phosphatase 5 (PP5); P53041; purified PP5c, OMFP substrate fluorescence; inhibition, % at 6.7 µM; hit rate 0.18% among 320,000; AID 1987;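 active = inhibition above the campaign's mean inhibition across all tested compounds plus 3 SD, cut at about 9.5% in these data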;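 also: 0% = DMSO only and 100% = 100 µM cantharidin control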
PP1 inh – PP1-alpha (human) inhibition in PP5 counter-screen. P62136. inhibition, % at 6.7 µM. purified PP1alpha, OMFP fluorescence. hit rate 0.9% among 320,000;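 active = inhibition above the mean inhibition of all tested compounds plus 3 SD, computed separately for each screening campaign, cut at about 15% in these data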
Target sequence (P62136 whole entry, looked up): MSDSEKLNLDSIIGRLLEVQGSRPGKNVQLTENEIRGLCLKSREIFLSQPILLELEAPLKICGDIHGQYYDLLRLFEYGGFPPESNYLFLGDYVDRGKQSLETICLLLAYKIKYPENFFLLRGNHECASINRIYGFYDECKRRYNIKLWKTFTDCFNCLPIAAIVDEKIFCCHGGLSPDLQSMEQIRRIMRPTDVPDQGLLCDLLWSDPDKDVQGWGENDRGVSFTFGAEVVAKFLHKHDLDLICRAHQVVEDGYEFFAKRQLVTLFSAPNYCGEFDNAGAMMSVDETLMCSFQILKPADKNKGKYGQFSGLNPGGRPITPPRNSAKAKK
HIF act – HIF pathway transcriptional activation; U2OS HRE-luciferase reporter, luminescence; normalized: DMSO 0%, desferrioxamine 100%; activation, % at 7.5 µM (by protocol); hit rate 0.32% among 300,000;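 active = mean activation of at least 10% of the iron chelator positive control signal, with at least half of replicates also reaching 10%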
NS3 helicase inh – blocks Hepatitis C virus NS3 helicase unwinding | NS3 helicase DNA unwinding, Cy5 molecular beacon fluorescence | inhibition, % at 10.9 µM | hit rate 0.56% among 290,000 | AID 1800;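 active = inhibition above the mean of all tested compounds plus 3 SD, set per campaign, cut at about 35% in these data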;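 also: 0% = DMSO wells and 100% = thioflavine S control wells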
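Control set: DMSO versus 110 µM thioflavine S; Material: NS3 helicase fragment of HCV; Measured by: Cy5 fluorescence at 0 and 60 min, beacon hairpin quenching; Read-out basis: percent inhibition from t60/t0 fluorescence ratio; Times: reaction time 60 min, 25 °C; Repeats: single replicate; Compound dosing: single dose, 10.9 µM nominal final, DMSO 0.8% final.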
NS3 hel confirm – confirmation of Hepatitis C virus NS3 helicase inhibitors. NS3 helicase DNA unwinding, Cy5 molecular beacon fluorescence. shares compounds with NS3 helicase inh. hit rate 31% among 1,600. inhibition, % at 10.9 µM;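 active = inhibition above the mean of all tested compounds plus 3 SD, cutoff set per campaign, cut at about 36% in these data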
DNA FID counter-2 – intercalator displacement, NS3 helicase counter-screen; inhibition, % at 7.9 µM; shares compounds with NS3 helicase inh; DNA fluorescent intercalator displacement, fluorescence; hit rate 4% among 1,600;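 also: 0% = vehicle and 100% = reference compound; higher means more displacement of ethidium bromide from the DNA hairpin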
An asterisk follows results filed as active; u = inconclusive; x = no result shown. Rule as the data show it, unless noted: active = inhibition above about 37%; inactive = the rest.

SMILES | DNA FID counter-1 | PP5 inh | PP1 inh | HIF act | NS3 helicase inh | NS3 hel confirm | DNA FID counter-2
CNC(=O)c1c(NC(=O)CCS(=O)(=O)c2ccc(C)cc2)sc2c1CCN(C(=O)OC)C2 | x | 2.9 | 1.1 | 0.1 | x | x | x
CC(=O)C1=C(O)C(=O)N(CCc2c[nH]c3ccccc23)C1c1ccc(O)cc1 (stereo not given) | -2.4 | 1.5 | 5.2 | 0.2 | 13.3 | x | x
Cc1cc(C)n(-c2ccc([N+](=O)[O-])cc2-c2nn[nH]n2)n1 | -5.7 | 0.3 | 0.8 | -0.3 | -10.4 | x | x
CCOc1ccc(-c2ccc(/C=C3/C(=N)N4C(C)=CSC4=NC3=O)o2)c([N+](=O)[O-])c1 | -12.3 | 1.0 | 5.8 | -1.9 | 48.1* | -2.9 | 1.8
Cc1ccc2c(c1)N(CC(=O)NCC1CCCO1)C(=O)C(C(C)C)O2 (stereo not given) | -24.0 | 0.1 | -0.1 | 0.3 | -4.6 | x | x
O=C(N/N=C/c1cccn1-c1ccc([N+](=O)[O-])cc1)c1cccnc1 | -14.9 | -1.4 | -2.2 | -0.7 | 65.2* | 1.2 | -3.3
CCOC(=O)c1cnc2c(ccc3ccccc32)c1NCCN(C)C | 45.5* | -0.9 | 2.5 | 0.4 | 36.0* | 7.3 | 75.2*
CC12CCCCC1NS(=O)(=O)OC2 (stereo not given) | -8.5 | -1.7 | -2.0 | -0.1 | 41.4* | -16.5 | 9.5
Cc1cc(C)c(NC(=O)c2ccc(CNS(=O)(=O)c3cc(C(F)(F)F)ccc3Cl)cc2)c(C)c1 | -23.4 | 6.0 | 4.9 | -0.6 | 36.3* | -4.4 | -13.6
COc1ccc(NC(=O)c2ccc(NC3=NC4CS(=O)(=O)CC4S3)cc2)cc1 (stereo not given) | -5.0 | 0.8 | -1.6 | 0.0 | 47.3* | -4.1 | 11.4
CCN(CC)CCn1cnc2c([nH]c3cccc(OC)c32)c1=O | -8.9 | 3.8 | -0.6 | -0.1 | 41.5* | -16.0 | 2.3
CCCNc1c(F)c(F)c2c(C)c3ccccc3nc2c1F | -8.7 | 3.8 | 3.1 | 0.9 | 41.0* | 12.0 | -8.3
O=C(O)c1cccc(S(=O)(=O)N2CCCC(c3nc4c(nnn4Cc4ccc(F)cc4)c(=O)[nH]3)C2)c1 (stereo not given) | -15.4 | -5.8 | 9.7 | -36.0 | 39.5* | -1.0 | -25.2
O=C(COc1ccccc1)N/N=C/c1ccc([N+](=O)[O-])o1 | -13.2 | 2.7 | -4.6 | 0.1 | 41.4* | -7.5 | 15.5
O=C(CCN1C(=O)C2CCCCC2C1=O)Nc1ccc(F)c(F)c1F (stereo not given) | -3.3 | 2.3 | 0.9 | 0.4 | -20.0 | x | x
COc1cc(OC)c2c(O)c3c(c(-c4c5c(c(O)c6c(OC)cc(OC)cc46)CO[C@@H](C)[C@H]5O)c2c1)[C@H](O)[C@H](C)OC3 | -31.5 | 2.0 | 9.8 | -0.1 | 36.4* | 69.3* | -20.0
COc1ccc(/C=N/NC(=O)c2ccc(Br)cc2)c(OC)c1 | -13.9 | 2.1 | -3.3 | 0.1 | -3.1 | x | x
CCN(CC)S(=O)(=O)c1ccc(OC)c(NC(=O)/C=C/c2ccco2)c1 | -26.5 | 1.1 | 0.9 | -0.1 | 63.5* | -16.9 | -20.0
Cc1ccc(S(=O)(=O)NC(=O)c2cc(C)n(C3CC3)c2C)cc1 | -21.6 | -1.3 | 0.2 | 0.5 | 37.7* | -18.0 | -6.9
Clc1cccc(C2Nc3cccc4cccc(c34)N2)c1Cl | -12.1 | 5.9 | 8.3 | -1.8 | 49.2* | -11.2 | 11.4
O=[N+]([O-])c1ccccc1S(=O)(=O)Nc1ccc2c(c1)OCCO2 | -0.4 | x | x | 0.2 | -11.2 | x | x
CCc1cccc(C)c1NC(=O)COC(=O)c1cc([N+](=O)[O-])ccc1N1CCOCC1 | x | -1.2 | -4.9 | -0.4 | x | x | x
Cc1nc2c(C(=O)NCc3ccccc3Cl)c[nH]n2c(=O)c1Cl | -4.8 | 2.1 | 13.6 | -0.2 | 55.6* | 45.6* | 6.2
CCc1ccc(/C=C2\Oc3c(ccc(O)c3CN3CCN(CCO)CC3)C2=O)cc1 | 9.6 | 0.1 | -2.4 | 0.3 | 50.5* | -13.5 | 31.6
COc1ccc(NC(=O)CN(C)S(=O)(=O)c2ccc(Cl)cc2)cn1 | x | -2.2 | -1.6 | x | x | x | x
SMILES | DNA FID counter-1 | PP5 inh | PP1 inh | HIF act | NS3 helicase inh | NS3 hel confirm | DNA FID counter-2
COc1cccc(Cn2cc(C)cc(NC(=O)NCc3ccccc3)c2=O)c1 | -28.6 | -5.4 | 3.5 | -1.9 | 40.5* | -3.5 | -14.5
CC(C)N=c1scc(-c2cccs2)n1/N=C/c1ccc(O)c(O)c1O | -13.4 | 0.0 | 7.1 | x | 42.6* | -10.4 | 16.9
N#CC1=C(N)SC(N)=C(C#N)C1CCC1CCCCC1 | -5.2 | -0.5 | 2.5 | -0.1 | 52.8* | 5.0 | 23.6
O=C(CNc1ccc2ccccc2c1)N/N=C/c1ccc([N+](=O)[O-])o1 | -12.2 | -0.8 | 12.1 | -0.2 | 54.7* | -0.4 | 11.5
CCOc1ncccc1C(=O)Nc1nc(SC)ns1 | -7.0 | -2.8 | -4.1 | 2.8 | 1.0 | x | x
Cc1cc(C)n2c(=O)c3ccc(Cl)cc3nc2c1C#N | -0.5 | -0.2 | 2.9 | -0.8 | -7.7 | x | x
Cc1ccc(C(=O)NCC(=O)NCCc2ccc(S(N)(=O)=O)cc2)s1 | 2.3 | -3.3 | -3.4 | 0.2 | 12.5 | x | x
CC(=O)Nc1ccc(NC(=O)CCC(=O)OCC(=O)c2ccc(F)cc2)cc1 | -2.0 | -0.1 | 0.2 | u | 3.9 | x | x
Cc1ccccc1OCC(=O)N/N=C/c1ccco1 | 2.7 | -0.3 | -0.6 | 0.2 | 8.9 | x | x
O=C(c1ccc(-c2ccc([N+](=O)[O-])cc2)o1)N1CCCCC1 | -24.6 | 2.1 | -3.1 | 1.5 | 15.8 | x | x
CCc1cccc2c1Sc1ccccc1CC2N1CCNCC1 (stereo not given) | x | 0.6 | 11.1 | -0.8 | x | x | x
COc1ccc(C2=NN(C(=O)CCC(=O)O)C(c3ccc(Br)cc3)C2)cc1 (stereo not given) | -29.0 | 3.0 | -4.6 | -5.2 | 37.9* | 5.8 | -23.2
Oc1cccc(C=Nc2cccc3ccccc23)c1O | -2.5 | -5.0 | 13.3 | -0.4 | 46.3* | -1.3 | 14.4
N#CCCn1ncn(-c2ccccc2)c1=S | 3.3 | 3.9 | 1.6 | -0.2 | 4.1 | x | x
CC(=O)N1C=Cc2c(c(C)c3c([nH]c4ccccc43)c2C)C1 | 32.2 | x | x | x | 39.3* | 22.6 | 34.6
Cc1c(CC(=O)N2C[C@H]3C[C@@H](C2)c2cccc(=O)n2C3)c(=O)oc2cc3occ(C(C)(C)C)c3cc12 | -42.9 | 2.0 | 2.2 | -0.3 | -12.8 | x | x
Cc1ccc(S(=O)(=O)/N=C2/NC(=O)/C(=C\c3ccco3)S2)cc1 | -21.0 | 0.3 | 1.6 | x | 37.5* | 66.7* | -2.5
COc1ccc(C2(CNC(=O)/C=C/c3ccco3)CCCC2)cc1OC | -44.9 | 1.2 | -0.4 | -0.6 | 37.8* | -1.2 | -55.0
CCN(CC)CC(=O)Nc1scc2c1c(=O)oc1ccccc12 | 2.4 | 2.0 | -0.3 | 2.6 | -6.4 | x | x
C#CCOC(=O)Nc1cccn(Cc2c(Cl)cccc2Cl)c1=O | -12.7 | 0.9 | -3.1 | 2.2 | -3.7 | x | x
COc1ccc(C(=O)Nc2ccccc2C(=O)O)cc1Cl | -35.9 | 2.3 | -3.1 | 2.8 | 39.1* | 30.4 | 8.8
